Results taken from ChEMBL document CHEMBL3046721, “3-(Arylthiomethyl)isoxazole-4,5-dicarboxamides: chemoselective nucleophilic chemistry and insecticidal activity” (2009).
The source made the active and inactive calls.

Tests used:
[1] = tested on: Spodoptera exigua; assay: Insecticidal activity against second-instar larval stage of Spodoptera exigua fed with artificial diet containing compound assessed as mortality at 50 ug/cm2 after 5 days by diet-based secondary assay; assay type: functional; conditions: 120 h
Method in brief: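 Second-instar larvae on 128-well trays with 1 mL diet dosed at 50 μg/cm2, eight wells per treatment under clear plastic. Percent mortality averaged over the eight wells, scored 5 days after assay start; tested only on primary-screen hits (>67% mortality).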

[2] = tested on: Spodoptera exigua; assay: Insecticidal activity against larvae of Spodoptera exigua fed with artificial diet containing compound assessed as mortality after 6 days by high-throughput screening assay; assay type: functional; design: concentration or dose not given beside the values
Method in brief: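 Artificial diet (100 μl/well, 96-well) pretreated with 12 μg compound in 30 μl DMSO-acetone-water (2:1:7), dried several hours, then seeded with eggs. Plates covered, kept in dark at 29°C, mortality recorded 6 days post-treatment. Six replicates per treatment.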

[3] = tested on: Aedes aegypti; assay: Insecticidal activity against larvae of Aedes aegypti assessed as mortality after 3 days by high-throughput screening assay; assay type: functional, organism-based
Method in brief: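 One-day-old larvae placed in 96-well plates pre-treated with 6 μg/well, applied in 15 μl DMSO-acetone-water (1:1:8) and dried. Plates lidded, held at room temperature, mortality graded 3 days post-treatment. Six replicates per treatment.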

[4] = tested on: Helicoverpa zea; assay: Insecticidal activity against second-instar larval stage of Helicoverpa zea (corn earworm) fed with artificial diet containing compound assessed as mortality after 5 days by diet-based secondary assay; assay type: functional, organism-based
Method in brief: (§1)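 Follow-up for primary-screen hits (>67% mortality): 128-well diet trays, 1 mL diet containing selected dosages, second-instar larvae. Wells covered with clear plastic, eight wells per treatment, percent mortality averaged over eight wells at 5 days. Approximate LC50 estimated by probit analysis.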

[5] = tested on: Spodoptera exigua; assay: Insecticidal activity against second-instar larval stage of Spodoptera exigua fed with artificial diet containing compound assessed as mortality after 5 days by diet-based secondary assay; assay type: functional; method in brief: as §1

SMILES	mortality at 50 µg/cm2 [1]	mortality [2]	mortality [3]	mortality [4]	LC50 [5]
C=CCNC(=O)c1onc(CSc2ccc(F)cc2)c1C(=O)NCC=C	0%	67%	inactive		
C=CCNC(=O)c1onc(CS(=O)(=O)c2ccccc2)c1C(=O)NCC=C	0%	100%	inactive	inactive	
CC(C)NC(=O)c1onc(CS(=O)(=O)c2ccccc2)c1C(=O)NC(C)C	0%	100%	inactive	inactive	
CC(C)NC(=O)c1onc(CSc2ccccc2)c1C(=O)NC(C)C	0%	67%	inactive		
O=C(NCc1ccccc1)c1onc(CSc2ccc(F)cc2)c1C(=O)NCc1ccccc1	0%	67%	inactive		
COCCNC(=O)c1onc(CS(=O)(=O)c2ccccc2)c1C(=O)NCCOC	75%	83%	inactive	inactive	19 microg/cm2
CC(C)NC(=O)c1onc(CS(=O)(=O)c2ccc(Cl)cc2)c1C(=O)NC(C)C	0%	97%	inactive	inactive	
CCCNC(=O)c1c(CS(=O)(=O)c2ccccc2)noc1C(=O)NCc1ccccc1	0%	100%	inactive	inactive	
CC(C)CCNC(=O)c1c(CSc2ccc(Cl)cc2)noc1C(=O)NCc1ccccc1	0%	67%	inactive		
C=CCNC(=O)c1c(CS(=O)(=O)c2ccc(Cl)cc2)noc1C(=O)NCc1ccccc1	38%	100%	inactive	inactive	
CC(C)NC(=O)c1c(CSc2ccc(Cl)cc2)noc1C(=O)NCc1ccccc1	0%	100%	inactive	inactive	
CCCCNC(=O)c1onc(CS(=O)(=O)c2ccccc2)c1C(=O)NCCCC	75%	100%	inactive	inactive	30 microg/cm2
O=C(NCc1ccccc1)c1onc(CSc2ccc(Cl)cc2)c1C(=O)NCc1ccccc1	0%	67%	inactive		
CC(C)CCNC(=O)c1onc(CSc2ccc(Cl)cc2)c1C(=O)NCCC(C)C	0%	100%	inactive	inactive	
COCCNC(=O)c1onc(CSc2ccc(Cl)cc2)c1C(=O)NCCOC	0%	83%	inactive	inactive	
CCCCNC(=O)c1c(CSc2ccc(Cl)cc2)noc1C(=O)NCc1ccccc1	0%	83%	inactive	inactive	
CC(C)CCNC(=O)c1onc(CSc2ccc(F)cc2)c1C(=O)NCCC(C)C	38%	100%	inactive	inactive	
CC[C@H]1CCC[C@H](O[C@H]2CC[C@H](N(C)C)[C@@H](C)O2)[C@@H](C)C(=O)C2=C[C@@H]3[C@@H](C=C(C)[C@@H]4C[C@@H](O[C@@H]5O[C@@H](C)[C@H](OC)[C@@H](OC)[C@H]5OC)C[C@@H]34)[C@@H]2CC(=O)O1.CC[C@H]1CCC[C@H](O[C@H]2CC[C@H](N(C)C)[C@@H](C)O2)[C@@H](C)C(=O)C2=C[C@@H]3[C@@H](C=C[C@@H]4C[C@@H](O[C@@H]5O[C@@H](C)[C@H](OC)[C@@H](OC)[C@H]5OC)C[C@@H]34)[C@@H]2CC(=O)O1					0.06 microg/cm2
CCCCNC(=O)c1c(CS(=O)(=O)c2ccccc2)noc1C(=O)NCc1ccccc1	0%	67%	inactive		
COCCNC(=O)c1c(CS(=O)(=O)c2ccccc2)noc1C(=O)NCc1ccccc1		100%	inactive	inactive	
CCCNC(=O)c1c(CSc2ccc(Cl)cc2)noc1C(=O)NCc1ccccc1	0%	100%	inactive	inactive	
COCCNC(=O)c1onc(CSc2cccc(OC)c2)c1C(=O)NCCOC	0%	67%	inactive		
O=C(NCc1ccccc1)c1onc(CSc2ccccn2)c1C(=O)NCc1ccccc1	0%	67%	inactive		

SMILES	mortality at 50 µg/cm2 [1]	mortality [2]	mortality [3]	mortality [4]	LC50 [5]
CCCCNC(=O)c1c(CS(=O)(=O)c2ccc(Cl)cc2)noc1C(=O)NCc1ccccc1	0%	83%	inactive	inactive	
C=CCNC(=O)c1onc(CSc2cccc(OC)c2)c1C(=O)NCC=C	0%	67%	inactive		
C=CCNC(=O)c1c(CSc2ccc(Cl)cc2)noc1C(=O)NCc1ccccc1	0%	83%	inactive	inactive	
CCCNC(=O)c1onc(CS(=O)(=O)c2ccc(Cl)cc2)c1C(=O)NCCC	0%	83%	inactive	inactive	
COCCNC(=O)c1onc(CS(=O)(=O)c2ccc(Cl)cc2)c1C(=O)NCCOC	0%	100%	inactive	inactive	
Cc1cc(C)cc(SCc2noc(C(=O)NCc3ccccc3)c2C(=O)NCc2ccccc2)c1	0%	83%	inactive	inactive	
C=CCNC(=O)c1c(CS(=O)(=O)c2ccccc2)noc1C(=O)NCc1ccccc1	0%	100%	inactive	inactive	
CCCCNC(=O)c1onc(CS(=O)(=O)c2ccc(Cl)cc2)c1C(=O)NCCCC	0%	100%	inactive	inactive	
CCCCNC(=O)c1c(CSc2ccccc2)noc1C(=O)NCc1ccccc1	0%	100%	inactive	inactive	
CC(C)NC(=O)c1c(CSc2ccccc2)noc1C(=O)NCc1ccccc1	0%	83%	inactive	inactive	
CC(C)CCNC(=O)c1c(CSc2ccccc2)noc1C(=O)NCc1ccccc1	0%	67%	inactive		
COCCNC(=O)c1c(CS(=O)(=O)c2ccc(Cl)cc2)noc1C(=O)NCc1ccccc1	0%	100%	inactive	inactive	
CCCNC(=O)c1onc(CS(=O)(=O)c2ccccc2)c1C(=O)NCCC	0%	100%	inactive	inactive	
COCCNC(=O)c1onc(CSc2ccccc2)c1C(=O)NCCOC	0%	83%	inactive	inactive	
COCCNC(=O)c1onc(CSc2ccc(F)cc2)c1C(=O)NCCOC	0%	67%	inactive		
CCCNC(=O)c1c(CS(=O)(=O)c2ccc(Cl)cc2)noc1C(=O)NCc1ccccc1	0%	100%	inactive	inactive	
CCCNC(=O)c1onc(CSc2cc(C)cc(C)c2)c1C(=O)NCCC		50%	inactive		
C=CCNC(=O)c1onc(CS(=O)(=O)c2ccc(Cl)cc2)c1C(=O)NCC=C	0%	100%	inactive	inactive	
CCCCNC(=O)c1onc(CSc2ccncc2)c1C(=O)NCCCC	0%	67%	inactive		
CC(C)CCNC(=O)c1onc(CSc2ccncc2)c1C(=O)NCCC(C)C	0%	83%	inactive		
CCCNC(=O)c1c(CSc2ccccc2)noc1C(=O)NCc1ccccc1	38%	83%	inactive	inactive	
CC(C)NC(=O)c1onc(CSc2ccc(Cl)cc2)c1C(=O)NC(C)C	0%	83%	inactive	inactive	
